Reference: ChEMBL document CHEMBL2176911 (J Med Chem, 2012)
Activity calls are given as the source filed them. The rule behind the calls is not given here.

Tests used:
[1] = biological target: Dual specificity protein kinase CLK2 (Mus musculus, UniProt O35491); assay: Inhibition of mouse recombinant GST-tagged CLK2 expressed in Escherichia coli using GRSRSRSRSRSR as substrate and [gamma33P]ATP after 30 mins by scintillation counting
Summary of the method: (§1)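 Panel of purified kinases (recombinant from several species plus native enzymes), each assayed radiometrically over a range of inhibitor concentrations; IC50 in μM calculated from the dose-response curves.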

[2] = Inhibition of pig […] isolated from brain using RRKHAAIGpSAYSITA as substrate and [gamma33P]ATP after 30 mins by scintillation couting; set-up: species or system Sus scrofa; summary of the method: as §1
CDK9/cyclin T1 = CDK9/cyclin T1 (Homo sapiens, UniProt P50750); assay: Inhibition of human recombinant CDK9/cyclin T expressed in insect cell using YSPTSPSYSPTSPSYSPTSPSKKKK as substrate and [gamma33P]ATP after 30 mins by scintillation counting; summary of the method: as §1
[3] = biological target: Cyclin-dependent kinase 2/cyclin A (Homo sapiens, UniProt P24941); assay: Inhibition of CDK2/cyclin A using [gamma33P]ATP after 30 mins by scintillation counting; type: protein-complex assay; summary of the method: as §1
Brain = assay: Toxicity against CD Sprague-Dawley rat brain expressing human APP at 0.03 to 3 uM after 3 hrs by fluorescence microscopic analysis; type: tissue-based; details: in vivo
HT-22 [4] = assay: Neuroprotective activity against glutamate-induced toxicity in mouse HT22 cells after 24 hrs by MTS assay; type: functional, cell-based
HT-22 [5] = assay: Inhibition of GSK3-mediated […] phosphorylation in mouse HT22 cells at 0.01 to 10 uM after 24 hrs by Western blot analysis in presence of MG132; type: cell-based
HT-22 [6] = assay: Inhibition of GSK3 isolated from mouse HT22 cells; type: cell-free
HT-22 [7] = assay: Downregulation of GSK3 expression in mouse HT22 cells after 4 hrs by Western blot analysis; type: functional, cell-based
[8] = biological target: Casein kinase II subunit alpha' (Mus musculus) (UniProt O54833); assay: Binding affinity to CK2 alpha' subunit in mouse brain homogenate by Western blot analysis; type: tissue-based
Summary of the method: (§2)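 Bead pull-down from HT22 cell or mouse brain extracts, with ethanolamine beads lacking ligand as control. Specificity was tested by adding excess free inhibitor to the extracts before binding.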

[9] = biological target: Protein VAC14 homolog (Mus musculus) (UniProt Q80WQ2); assay: Binding affinity to VAC14 in mouse HT22 cell lysate by Western blot analysis; type: cell-free; details: HT-22; summary of the method: as §2
[10] = biological target: 1-phosphatidylinositol 3-phosphate 5-kinase (Mus musculus) (UniProt Q9Z1T6); assay: Binding affinity to phosphatidylinositol-3-phosphate 5-kinase type 3 in mouse HT22 cell lysate by Western blot analysis; type: cell-free; details: HT-22; summary of the method: as §2
[11] = biological target: Casein kinase II subunit alpha (Mus musculus) (UniProt Q60737); assay: Binding affinity to CK2 alpha subunit in mouse HT22 cell lysate by Western blot analysis; type: cell-free; details: HT-22; summary of the method: as §2
Protein VAC14 homolog = Protein VAC14 homolog (Mus musculus, UniProt Q80WQ2); assay: Binding affinity to VAC14 in mouse brain homogenate after 3 hrs by competition affinity chromatographic analysis; type: tissue-based
Summary of the method: (§3)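 Mouse brain lysate applied to a KinAffinity matrix of mixed immobilized broad-spectrum kinase inhibitors at highest loading density, with increasing concentrations of free inhibitor added. […] Separate titrations of the immobilized ligands gave BC50 values.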

[12] = biological target: 1-phosphatidylinositol 3-phosphate 5-kinase (Mus musculus, UniProt Q9Z1T6); assay: Binding affinity to phosphatidylinositol-3-phosphate 5-kinase type 3 in mouse brain homogenate after 3 hrs by competition affinity chromatographic analysis; type: tissue-based; summary of the method: as §3
[13] = biological target: Casein kinase II subunit alpha' (Mus musculus, UniProt O54833); assay: Binding affinity to CSNK2A2 in mouse brain homogenate after 3 hrs by competition affinity chromatographic analysis; type: tissue-based; summary of the method: as §3
[14] = biological target: Casein kinase II subunit beta (Mus musculus, UniProt P67871); assay: Binding affinity to […] in mouse brain homogenate after 3 hrs by competition affinity chromatographic analysis; type: tissue-based; summary of the method: as §3
[15] = biological target: STE20-like serine/threonine-protein kinase (Mus musculus, UniProt O54988); assay: Binding affinity to SLK1 in mouse brain homogenate after 3 hrs by competition affinity chromatographic analysis; type: tissue-based; summary of the method: as §3
[16] = biological target: Serine/threonine-protein kinase TAO1 (Homo sapiens, UniProt Q7L7X3); assay: Binding affinity to TAOK1
[17] = biological target: Dual specificity protein kinase CLK3 (Homo sapiens, UniProt P49761); assay: Binding affinity to CLK3
[18] = Inhibition of CK2 at 10 uM after 30 mins
[19] = biological target: Serine/threonine-protein kinase pim-3 (Homo sapiens) (UniProt Q86V86); assay: Inhibition of human recombinant His6-tagged PIM3 expressed in Sf21 cells using RSRHSSYPAGT as substrate at 1 uM after 30 mins
[20] = biological target: Serine/threonine-protein kinase pim-3 (Homo sapiens) (UniProt Q86V86); assay: Inhibition of human recombinant His6-tagged PIM3 expressed in Sf21 cells using RSRHSSYPAGT as substrate at 10 uM after 30 mins
[21] = biological target: Homeodomain-interacting protein kinase 2 (Homo sapiens) (UniProt Q9H2X6); assay: Inhibition of human recombinant GST-tagged HIPK2 expressed in Escherichia coli at 10 uM after 30 mins
[22] = biological target: T1, Dual specificity tyrosine-phosphorylation-regulated kinase 2 (Homo sapiens) (UniProt Q92630); assay: Inhibition of human recombinant GST-tagged DYRK2 expressed in Escherichia coli using KKISGRLSPIMTEQ as substrate at 1 uM after 30 mins
T1 sequence (whole entry): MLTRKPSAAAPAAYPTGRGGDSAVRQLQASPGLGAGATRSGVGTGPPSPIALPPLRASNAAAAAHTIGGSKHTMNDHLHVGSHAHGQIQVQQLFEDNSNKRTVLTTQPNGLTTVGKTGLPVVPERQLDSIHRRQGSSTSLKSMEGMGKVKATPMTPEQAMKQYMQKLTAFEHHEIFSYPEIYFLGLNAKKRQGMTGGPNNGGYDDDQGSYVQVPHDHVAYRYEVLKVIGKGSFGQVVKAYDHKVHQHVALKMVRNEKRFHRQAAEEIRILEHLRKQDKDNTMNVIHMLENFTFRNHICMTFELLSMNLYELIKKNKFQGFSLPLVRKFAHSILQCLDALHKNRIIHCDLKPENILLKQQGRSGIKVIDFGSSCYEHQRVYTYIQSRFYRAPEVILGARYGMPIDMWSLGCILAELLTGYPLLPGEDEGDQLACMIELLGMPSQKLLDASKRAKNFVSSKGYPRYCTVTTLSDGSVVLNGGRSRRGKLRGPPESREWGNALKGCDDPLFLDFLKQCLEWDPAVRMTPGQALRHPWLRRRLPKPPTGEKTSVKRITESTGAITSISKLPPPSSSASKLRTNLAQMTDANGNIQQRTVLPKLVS

[23] = biological target: Dual specificity tyrosine-phosphorylation-regulated kinase 1A (Homo sapiens) (UniProt Q13627); assay: Inhibition of human recombinant GST-tagged DYRK1A expressed in Escherichia coli using KKISGRLSPIMTEQ as substrate at 1 uM after 30 mins
[24] = biological target: Dual specificity tyrosine-phosphorylation-regulated kinase 1A (Homo sapiens) (UniProt Q13627); assay: Inhibition of human recombinant GST-tagged DYRK1A expressed in Escherichia coli using KKISGRLSPIMTEQ as substrate at 10 uM after 30 mins
[25] = Inhibition of Plasmodium falciparum recombinant GSK3 expressed in Escherichia coli using YRRAAVPPSPSLSRHSSPHQ-phosphoS-EDEEE as substrate and [gamma33P]ATP after 30 mins by scintillation counting; summary of the method: as §1

## O=C1NC(Nc2ccccc2)=N/C1=C\c1ccc2c(c1)OCO2
[1]
  IC50: 720 nM
[2]
  IC50: 30000 nM
CDK9/cyclin T1
  IC50: 18000 nM
[3]
  IC50: > 30000 nM
Brain
  Activity: Non-toxic
HT-22 [4]
  Activity: Dose-dependent effect
HT-22 [5]
  inhibition: inactive
HT-22 [6]
  inhibition: inactive
HT-22 [7]
  Activity: inactive
[8]
  Activity: Active
[9]
  Activity: Active
[10]
  Activity: Active
[11]
  Activity: Active
Protein VAC14 homolog
  Kd(free): 15265 nM
[12]
  Kd(free): 6010 nM
[13]
  Kd(free): 574 nM
[14]
  Kd(free): 382 nM
[15]
  Kd(free): 21 nM
[16]
  Kd: 1700 nM
[17]
  Kd: 1100 nM
[18]
  inhibition: Active
[19]
  inhibition: Active
[20]
  inhibition: Active
[21]
  inhibition: Active
[22]
  inhibition: Active
[23]
  inhibition: Active
[24]
  inhibition: Active
[25]
  IC50: > 10000 nM
